Results on 7 molecules are retold here after ChEMBL document CHEMBL3585303, “Progress towards small molecule menin-mixed lineage leukemia (MLL) interaction inhibitors with in vivo utility” (Bioorg Med Chem Lett, 2015).

The first series deals with Menin/Histone-lysine N-methyltransferase MLL (Homo sapiens, UniProt O00255). The experiment in a line: Inhibition of menin-MLL1 interaction (unknown origin) incubated for 1 hr by fluorescein and Texas Red labeled MBM1 based fluorescence polarization assay. It is filed as protein assay.
Sequence of Menin/Histone-lysine N-methyltransferase MLL (O00255 whole entry): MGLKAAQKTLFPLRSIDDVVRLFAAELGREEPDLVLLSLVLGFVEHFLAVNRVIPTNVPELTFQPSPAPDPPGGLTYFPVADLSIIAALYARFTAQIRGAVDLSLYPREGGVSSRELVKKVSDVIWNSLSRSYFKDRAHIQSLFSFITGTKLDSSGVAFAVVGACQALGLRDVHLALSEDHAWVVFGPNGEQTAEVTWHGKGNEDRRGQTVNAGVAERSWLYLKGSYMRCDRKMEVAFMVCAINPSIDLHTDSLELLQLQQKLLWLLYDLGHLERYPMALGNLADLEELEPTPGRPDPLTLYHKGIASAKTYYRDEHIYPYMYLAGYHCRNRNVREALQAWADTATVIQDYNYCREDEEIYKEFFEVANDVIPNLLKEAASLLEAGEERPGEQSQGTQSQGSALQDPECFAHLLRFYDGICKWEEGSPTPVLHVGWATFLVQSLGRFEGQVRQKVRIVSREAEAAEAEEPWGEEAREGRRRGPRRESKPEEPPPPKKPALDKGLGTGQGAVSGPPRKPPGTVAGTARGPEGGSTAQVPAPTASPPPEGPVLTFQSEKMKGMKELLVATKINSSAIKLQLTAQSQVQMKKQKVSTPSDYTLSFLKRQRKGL
Sequence of Menin/Histone-lysine N-methyltransferase MLL (Q03164 1-2718 partner limits assumed): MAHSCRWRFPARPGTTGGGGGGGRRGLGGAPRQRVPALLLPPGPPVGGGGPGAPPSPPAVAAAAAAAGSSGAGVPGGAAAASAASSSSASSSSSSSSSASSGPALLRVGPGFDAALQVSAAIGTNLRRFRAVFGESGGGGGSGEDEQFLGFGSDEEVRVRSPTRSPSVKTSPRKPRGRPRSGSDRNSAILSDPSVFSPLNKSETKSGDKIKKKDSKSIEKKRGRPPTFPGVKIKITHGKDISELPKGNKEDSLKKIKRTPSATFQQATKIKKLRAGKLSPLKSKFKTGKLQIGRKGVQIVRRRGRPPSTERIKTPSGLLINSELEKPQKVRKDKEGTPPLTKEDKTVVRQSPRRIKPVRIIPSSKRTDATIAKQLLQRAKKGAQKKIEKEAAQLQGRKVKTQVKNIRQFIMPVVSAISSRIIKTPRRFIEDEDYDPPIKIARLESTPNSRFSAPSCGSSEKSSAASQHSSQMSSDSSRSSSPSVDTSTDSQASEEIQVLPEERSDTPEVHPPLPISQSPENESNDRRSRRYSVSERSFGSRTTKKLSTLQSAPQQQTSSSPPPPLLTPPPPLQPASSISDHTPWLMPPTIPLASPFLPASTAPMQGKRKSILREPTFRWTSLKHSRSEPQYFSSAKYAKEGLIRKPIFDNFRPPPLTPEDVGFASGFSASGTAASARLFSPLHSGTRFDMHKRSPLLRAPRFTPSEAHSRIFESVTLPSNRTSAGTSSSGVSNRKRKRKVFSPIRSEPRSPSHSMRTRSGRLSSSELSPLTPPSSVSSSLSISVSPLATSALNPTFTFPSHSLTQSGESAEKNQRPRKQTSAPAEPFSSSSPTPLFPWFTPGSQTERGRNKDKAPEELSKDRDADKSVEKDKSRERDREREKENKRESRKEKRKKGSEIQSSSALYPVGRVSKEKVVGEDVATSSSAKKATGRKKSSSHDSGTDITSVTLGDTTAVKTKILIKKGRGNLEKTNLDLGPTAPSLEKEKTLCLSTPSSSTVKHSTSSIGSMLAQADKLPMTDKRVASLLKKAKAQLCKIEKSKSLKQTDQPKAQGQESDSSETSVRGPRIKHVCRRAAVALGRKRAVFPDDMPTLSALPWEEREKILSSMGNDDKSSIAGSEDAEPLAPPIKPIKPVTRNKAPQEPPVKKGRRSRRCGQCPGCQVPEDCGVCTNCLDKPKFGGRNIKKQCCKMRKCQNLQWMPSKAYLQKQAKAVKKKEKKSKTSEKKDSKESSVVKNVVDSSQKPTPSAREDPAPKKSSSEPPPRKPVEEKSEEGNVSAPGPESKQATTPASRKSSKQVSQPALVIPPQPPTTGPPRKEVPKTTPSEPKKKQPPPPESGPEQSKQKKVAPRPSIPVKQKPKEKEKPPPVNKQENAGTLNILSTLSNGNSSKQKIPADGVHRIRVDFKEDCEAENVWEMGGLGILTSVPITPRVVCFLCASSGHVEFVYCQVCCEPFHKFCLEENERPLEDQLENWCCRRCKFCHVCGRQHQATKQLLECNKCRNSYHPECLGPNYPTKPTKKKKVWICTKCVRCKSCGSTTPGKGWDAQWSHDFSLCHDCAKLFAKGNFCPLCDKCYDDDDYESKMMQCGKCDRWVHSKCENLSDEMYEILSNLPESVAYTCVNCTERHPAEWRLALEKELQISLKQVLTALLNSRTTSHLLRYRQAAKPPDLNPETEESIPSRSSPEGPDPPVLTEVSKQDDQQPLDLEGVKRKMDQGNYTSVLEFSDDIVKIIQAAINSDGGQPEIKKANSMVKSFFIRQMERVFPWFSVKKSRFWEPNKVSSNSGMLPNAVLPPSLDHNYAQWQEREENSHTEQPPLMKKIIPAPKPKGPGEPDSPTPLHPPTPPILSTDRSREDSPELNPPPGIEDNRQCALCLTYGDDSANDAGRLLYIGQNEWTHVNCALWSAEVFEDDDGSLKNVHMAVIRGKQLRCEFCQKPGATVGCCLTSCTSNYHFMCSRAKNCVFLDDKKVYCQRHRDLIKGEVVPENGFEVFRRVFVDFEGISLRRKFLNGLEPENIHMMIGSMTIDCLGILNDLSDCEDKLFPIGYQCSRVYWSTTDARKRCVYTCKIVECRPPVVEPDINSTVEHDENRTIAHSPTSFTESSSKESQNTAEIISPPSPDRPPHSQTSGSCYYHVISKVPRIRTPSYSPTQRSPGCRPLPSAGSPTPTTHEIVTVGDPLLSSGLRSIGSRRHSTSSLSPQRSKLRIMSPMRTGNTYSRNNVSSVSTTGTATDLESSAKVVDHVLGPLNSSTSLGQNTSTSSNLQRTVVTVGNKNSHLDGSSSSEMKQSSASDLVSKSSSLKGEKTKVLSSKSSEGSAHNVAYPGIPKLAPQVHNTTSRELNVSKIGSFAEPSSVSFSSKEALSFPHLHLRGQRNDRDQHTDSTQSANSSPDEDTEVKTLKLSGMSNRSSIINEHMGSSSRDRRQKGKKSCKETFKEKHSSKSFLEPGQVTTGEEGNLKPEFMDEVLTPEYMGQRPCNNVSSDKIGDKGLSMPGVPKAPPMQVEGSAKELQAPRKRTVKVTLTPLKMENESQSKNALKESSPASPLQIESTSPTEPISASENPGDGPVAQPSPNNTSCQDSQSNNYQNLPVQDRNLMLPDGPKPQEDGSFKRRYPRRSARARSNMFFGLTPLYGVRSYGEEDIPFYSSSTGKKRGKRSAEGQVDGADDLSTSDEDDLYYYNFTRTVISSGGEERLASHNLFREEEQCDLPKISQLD
Sequence of Menin/Histone-lysine N-methyltransferase MLL (Q03164 2719-3969 partner limits assumed): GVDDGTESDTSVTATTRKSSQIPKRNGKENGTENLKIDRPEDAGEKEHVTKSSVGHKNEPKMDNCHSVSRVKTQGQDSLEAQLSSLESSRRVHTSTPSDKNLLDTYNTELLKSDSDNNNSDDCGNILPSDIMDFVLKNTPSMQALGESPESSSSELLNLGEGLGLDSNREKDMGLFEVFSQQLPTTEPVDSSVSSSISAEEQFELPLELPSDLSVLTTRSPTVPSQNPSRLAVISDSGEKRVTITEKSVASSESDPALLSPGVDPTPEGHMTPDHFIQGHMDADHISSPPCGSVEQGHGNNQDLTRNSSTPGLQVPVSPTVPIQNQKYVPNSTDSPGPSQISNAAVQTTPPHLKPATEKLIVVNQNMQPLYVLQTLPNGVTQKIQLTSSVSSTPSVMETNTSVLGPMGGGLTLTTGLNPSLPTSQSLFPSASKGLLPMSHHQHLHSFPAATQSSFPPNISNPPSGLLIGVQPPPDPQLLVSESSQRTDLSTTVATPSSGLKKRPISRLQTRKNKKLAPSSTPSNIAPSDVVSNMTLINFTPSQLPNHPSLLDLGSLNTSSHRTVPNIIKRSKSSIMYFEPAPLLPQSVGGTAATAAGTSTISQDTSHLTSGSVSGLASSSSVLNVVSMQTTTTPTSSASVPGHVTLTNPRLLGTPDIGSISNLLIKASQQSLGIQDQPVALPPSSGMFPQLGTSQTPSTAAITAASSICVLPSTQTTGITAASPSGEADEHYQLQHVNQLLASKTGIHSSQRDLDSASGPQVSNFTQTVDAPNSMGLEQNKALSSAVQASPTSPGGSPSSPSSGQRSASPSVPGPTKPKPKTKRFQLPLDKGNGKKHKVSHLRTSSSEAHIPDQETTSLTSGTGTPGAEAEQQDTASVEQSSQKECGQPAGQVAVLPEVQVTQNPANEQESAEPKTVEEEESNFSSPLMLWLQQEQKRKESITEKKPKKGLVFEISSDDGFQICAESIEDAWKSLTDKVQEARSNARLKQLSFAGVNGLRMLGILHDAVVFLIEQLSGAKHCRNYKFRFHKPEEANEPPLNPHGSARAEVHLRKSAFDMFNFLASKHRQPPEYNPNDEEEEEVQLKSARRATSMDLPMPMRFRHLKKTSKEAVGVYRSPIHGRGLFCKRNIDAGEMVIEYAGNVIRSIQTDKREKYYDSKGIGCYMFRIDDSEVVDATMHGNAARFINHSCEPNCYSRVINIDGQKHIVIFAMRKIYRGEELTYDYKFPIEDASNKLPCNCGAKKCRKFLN
Conditions: not given
Background: Polarisation of emitted light reports the rotation of a fluorescent probe.
One may read the IC50 as the concentration that inhibits the measured activity by half. The low end stands for higher potency, the high end for lower potency. Molecule `N#Cc1ccc(OCCCN2CCC(C(O)(c3cccc(F)c3)c3nccs3)CC2)cc1` (stereo unspecified) displayed an IC50 of 0.46 µM.

The next series deals with MV4-11. The experiment in a line: Growth inhibition of human MV4-11 cells.
Conditions: not given
It is filed as functional.
One may read the GI50 as the concentration at which growth is held to half of that of the control. High values mean less potent growth inhibition, low ones more potent growth inhibition. On to `CC1(C)CN=C(N2CCN(c3ncnc4sc(CC(F)(F)F)cc34)CC2)S1`, for which it took 3 µM to inhibit growth by half (GI50). That is a single-digit micromolar value.

Test system in a further series: not listed separately
Nature of the series: Intrinsic clearance in human liver microsomes. The following applies: read-out: CLH. It is filed as ADME.
In the case of `N#Cc1ccc(OCCCN2CCC(C(O)(c3ccccc3)C3CCCC3)CC2)cc1` (stereo unspecified), the CLint scaled turned out to be 124 mL/min/kg.

Consider `N#Cc1ccc(OCCCN2CCC(C(O)(c3nccs3)C3CCCC3)CC2)cc1` (stereo unspecified), for which the CLint scaled stood at 77.4 mL/min/kg.

As for `N#Cc1ccc(OCCCN2CCC(C(O)(c3cccc(F)c3)c3nccs3)CC2)cc1` (stereo unspecified), the CLint scaled turned out to be 69 mL/min/kg.

With `NS(=O)(=O)c1ccc(OCCCN2CCC(C(O)(c3ccccn3)C3CCCC3)CC2)cc1` (racemic), the CLint scaled came to 16.2 mL/min/kg.

Turning to `NS(=O)(=O)c1ccc(OCCCN2CCC(C(O)(c3cccc(F)c3)c3nccs3)CC2)cc1` (stereo unspecified), the CLint scaled amounted to 50 mL/min/kg.

Test system in the next series: not listed separately
Nature of the series: Intrinsic clearance in rat liver microsomes. The series is classed as ADME. To be noted: read-out: CLH. In general terms: Microsomes from liver hold many membrane-bound enzymes, among them those of drug oxidation.
As to `N#Cc1ccc(OCCCN2CCC(C(O)(c3ccccc3)C3CCCC3)CC2)cc1` (stereo unspecified), the CLint scaled came to 919 mL/min/kg.

Consider `N#Cc1ccc(OCCCN2CCC(C(O)(c3nccs3)C3CCCC3)CC2)cc1` (stereo unspecified), for which the CLint scaled was 558 mL/min/kg.

As for `N#Cc1ccc(OCCCN2CCC(C(O)(c3cccc(F)c3)c3nccs3)CC2)cc1` (stereo unspecified), the CLint scaled was 273 mL/min/kg.

On to `NS(=O)(=O)c1ccc(OCCCN2CCC(C(O)(c3ccccn3)C3CCCC3)CC2)cc1` (racemic), for which the CLint scaled was found to be 271 mL/min/kg.

Consider `NS(=O)(=O)c1ccc(OCCCN2CCC(C(O)(c3cccc(F)c3)c3nccs3)CC2)cc1` (stereo unspecified), for which the CLint scaled was determined as 206 mL/min/kg.

Test system in another series: not listed separately
The experiment in a line: Unbound fraction in human plasma. The series is classed as ADME, cell-free.
Conditions: not given
The procedure, abridged:
(§1)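 Plasma protein binding was determined in human, rat or mouse plasma and reported as the fraction unbound (fu).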
Usually fraction unbound stands for the share of the substance not bound to proteins or other matrix. Read a high fraction unbound as much free substance. For the molecule `N#Cc1ccc(OCCCN2CCC(C(O)(c3ccccc3)C3CCCC3)CC2)cc1` (stereo unspecified), the fraction unbound is 0.004.

Take `N#Cc1ccc(OCCCN2CCC(C(O)(c3nccs3)C3CCCC3)CC2)cc1` (stereo unspecified): the free fraction (fraction unbound) was 0.117.

Molecule `N#Cc1ccc(OCCCN2CCC(C(O)(c3cccc(F)c3)c3nccs3)CC2)cc1` (stereo unspecified) registered an unbound share (fraction unbound) of 0.04.

For `NS(=O)(=O)c1ccc(OCCCN2CCC(C(O)(c3ccccn3)C3CCCC3)CC2)cc1` (racemic), the fraction unbound came out at 0.291.

The molecule `NS(=O)(=O)c1ccc(OCCCN2CCC(C(O)(c3cccc(F)c3)c3nccs3)CC2)cc1` (stereo unspecified) returned a free fraction (fraction unbound) of 0.17.

Test system in a further series: not listed separately
The experiment in a line: Unbound fraction in mouse plasma.
Conditions: not given
It is filed as ADME, cell-free. The method, boiled down: as §1
Molecule `N#Cc1ccc(OCCCN2CCC(C(O)(c3ccccc3)C3CCCC3)CC2)cc1` (stereo unspecified) yielded a free fraction (fraction unbound) of 0.013.

The molecule `N#Cc1ccc(OCCCN2CCC(C(O)(c3nccs3)C3CCCC3)CC2)cc1` (stereo unspecified) registered a free fraction (fraction unbound) of 0.192.

Consider `NS(=O)(=O)c1ccc(OCCCN2CCC(C(O)(c3ccccn3)C3CCCC3)CC2)cc1` (racemic), for which the unbound share (fraction unbound) came to 0.342.

Turning to `NS(=O)(=O)c1ccc(OCCCN2CCC(C(O)(c3cccc(F)c3)c3nccs3)CC2)cc1` (stereo unspecified), the unbound share (fraction unbound) is 0.166.

Test system in a further series: not listed separately
The experiment in a line: Plasma clearance in rat at 0.2 mg/kg, iv. It is filed as ADME, organism-based.
Conditions: not given
The procedure, abridged: (§2)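 Rats received a single IV dose of 0.2 mg/kg, given either as a discrete dose or within an IV cassette study. Reported parameters were plasma clearance CLp (mL/min/kg), T1/2, and volume of distribution at steady state Vss (L/kg).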
Broadly, the clearance is the rate of elimination divided by the concentration. A low value points to inefficient removal. On to `N#Cc1ccc(OCCCN2CCC(C(O)(c3ccccc3)C3CCCC3)CC2)cc1` (stereo unspecified), for which the clearance amounted to 40 mL/min/kg.

`N#Cc1ccc(OCCCN2CCC(C(O)(c3cccc(F)c3)c3nccs3)CC2)cc1` (stereo unspecified) showed a clearance of 32 mL/min/kg.

As to `NS(=O)(=O)c1ccc(OCCCN2CCC(C(O)(c3ccccn3)C3CCCC3)CC2)cc1` (racemic), the clearance was found to be 293 mL/min/kg.

Consider `NS(=O)(=O)c1ccc(OCCCN2CCC(C(O)(c3cccc(F)c3)c3nccs3)CC2)cc1` (stereo unspecified), for which the clearance is 26 mL/min/kg. Compared with the last molecule, the clearance is about 11-fold lower.

Test system in the next series: not listed separately
The experiment in a line: Half life in rat at 0.2 mg/kg, iv. The series is classed as ADME, organism-based. To be noted: in vivo. The procedure, abridged: as §2
What is called half-life is the time in which the quantity being followed falls by half. High values mean slow decline, low ones rapid decline. `N#Cc1ccc(OCCCN2CCC(C(O)(c3ccccc3)C3CCCC3)CC2)cc1` (stereo unspecified) had a half-life of 1.6 h.

In turn, `N#Cc1ccc(OCCCN2CCC(C(O)(c3cccc(F)c3)c3nccs3)CC2)cc1` (stereo unspecified) showed a half-life of 2.8 h.

For `NS(=O)(=O)c1ccc(OCCCN2CCC(C(O)(c3ccccn3)C3CCCC3)CC2)cc1` (racemic), the half-life was 0.2 h.

On to `NS(=O)(=O)c1ccc(OCCCN2CCC(C(O)(c3cccc(F)c3)c3nccs3)CC2)cc1` (stereo unspecified), for which the half-life is 1.4 h. This half-life is about 7-fold higher than that of the molecule before.

Test system in a further series: not listed separately
Nature of the series: Volume of distribution at steady state in rat at 0.2 mg/kg, iv. The series is classed as ADME, organism-based. To be noted: in vivo, read-out: Vdss. The procedure, abridged: as §2
With `N#Cc1ccc(OCCCN2CCC(C(O)(c3ccccc3)C3CCCC3)CC2)cc1` (stereo unspecified), the Vd stood at 2.9 L/kg.

Consider `N#Cc1ccc(OCCCN2CCC(C(O)(c3cccc(F)c3)c3nccs3)CC2)cc1` (stereo unspecified), for which the Vd was determined as 7.2 L/kg.

On to `NS(=O)(=O)c1ccc(OCCCN2CCC(C(O)(c3ccccn3)C3CCCC3)CC2)cc1` (racemic), for which the Vd turned out to be 4.3 L/kg.

As to `NS(=O)(=O)c1ccc(OCCCN2CCC(C(O)(c3cccc(F)c3)c3nccs3)CC2)cc1` (stereo unspecified), the Vd came to 4.4 L/kg.

Test system in another series: not listed separately
Nature of the series: Unbound fraction in rat plasma. The series is classed as ADME, cell-free.
Conditions: not given
The procedure, abridged: as §1
Regarding `N#Cc1ccc(OCCCN2CCC(C(O)(c3cccc(F)c3)c3nccs3)CC2)cc1` (stereo unspecified), the fraction unbound was 0.108.

For `NS(=O)(=O)c1ccc(OCCCN2CCC(C(O)(c3cccc(F)c3)c3nccs3)CC2)cc1` (stereo unspecified), the unbound share (fraction unbound) was 0.322.

Test system in the next series: not listed separately
Nature of the series: Drug level in rat hepatic S9 fraction treated with compound 10b assessed as compound formation. It is filed as ADME, tissue-based, Liver.
Conditions: not given
For the molecule `O[C@](c1cccc(F)c1)(c1ccccn1)C1CCNCC1`, the Drug metabolism result is on record as “metabolite_detected”.
